# Screens as filed in PubChem.
# Sampled rows, rich in hits. Any-hit rate of the full collection: about 3.9%.
# SR-BI DiI inh – inhibitors of mouse SR-BI mediated HDL lipid uptake; AID 488896; ldlA[mSR-BI] CHO cells, DiI-HDL uptake fluorescence, 3 h; 0.96% of 320,000 active; inhibition, % at 12.5 µM;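 active means mean replicate inhibition of at least 70% and a set share of replicates each scoring 70 or more; inconclusive means meets just one of the two criteria; inactive means fails both criteria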
# SR-BI DiI-HDL act – SR-BI HDL lipid transfer activation. 0.096% of 320,000 active. CHO ldlA[mSR-BI] cells, DiI-HDL uptake fluorescence, 3 h; 100 = double the neutral-control signal. activation, % at 12.5 µM;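 active means mean replicate activation of at least 60% and every replicate at or above 60%; inconclusive means mean or all-replicate condition met, but not both; inactive means mean below 60% and not all replicates reaching 60%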
#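 Material: SR-BI-overexpressing, LDLR-lacking CHO cells; schedule: compound exposure 3 h, 37 °C; reagent: DiI-labelled HDL at 10 µg/mL final; technique: bottom-read fluorescence, 550/595 nm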
# AHR act – activators of human aryl hydrocarbon receptor | P35869 | AHR-responsive luciferase reporter cells, luminescence | activation, % at 5 µM | 2.5% of 320,000 active | AID 2796; in the data active means activation above about 47%
# GAA850 FXN act – increases GAA850 frataxin promoter reporter activity | HEK293 lucGAA850 FXN promoter luciferase reporter, 24 h; percent of 10 µM SAHA response | activation, % at 6 µM | 0.56% of 360,000 active | AID 540364;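 active means activation above the average of all compounds screened plus 3 SD, cutoff fixed separately per campaign, cut at about 7.5% in these data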
# HIF activator – HIF pathway transcriptional activation. U2OS HRE-luciferase reporter, luminescence; normalized: DMSO 0%, desferrioxamine 100%. activation, % at 7.5 µM (by protocol). 0.32% of 300,000 active. AID 1910;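 active means mean activation of at least 10% of the iron chelator positive control signal, with at least half of replicates also reaching 10%; inconclusive means mean and replicate majority disagree about reaching 10%; inactive means mean and most replicates under 10%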
# ABCB6 inh 2 – human ABCB6 transporter inhibition; Q9NP58; K562-ABCB6 porphyrin accumulation, flow cytometry, 1 h; stronger effect = lower value; fluorescence ratio to DMSO, % at 10 µM; 0.19% of 360,000 active;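 active means fluorescence ratio to DMSO below 75%, the collection mean minus 3 SD; inconclusive means too few cells collected in the well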;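 further: signal is porphyrin accumulated inside mitochondria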
# GAA30 FXN cntr – GAA30 FXN promoter activation counter-screen. HEK293 lucGAA30 FXN promoter luciferase, 24 h; DMSO = 0%, 5 µM ipriflavone = 100%. activation, % at 6 µM. 66% of 1,900 active. shares compounds with GAA850 FXN act;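 active means mean activation above the mean of solvent-only control wells plus 3 SD, cut at about 22% in these data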;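 further: counterscreen of GAA850 promoter hits where activity marks nonselective or luminescence artifacts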
# FXN GAA850 conf – confirmation of GAA850 frataxin (FXN) promoter activators; HEK293 lucGAA850 FXN promoter luciferase reporter, 24 h; 100% = activation by SAHA; 86% of 1,900 active; shares compounds with GAA850 FXN act; activation, % at 6 µM;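 active means mean activation above a set limit taken from the primary screen, cut at about 8% in these data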
# Numbers stand for hits; i = inactive; ? = inconclusive; nt = no result shown.
SMILES,SR-BI DiI inh,SR-BI DiI-HDL act,AHR act,GAA850 FXN act,HIF activator,ABCB6 inh 2,GAA30 FXN cntr,FXN GAA850 conf
C[C@H]1CN([C@@H](C)CO)C(=O)c2c(c3ccccc3n2C)-c2ccccc2CO[C@H]1CN(C)Cc1cccc(F)c1,nt,nt,nt,11.9,nt,i,23.3,9.9
Cc1ccc(Nc2nc(N)c([N+](=O)[O-])c(NCc3ccco3)n2)cc1C,i,i,64.3,7.8,i,i,92.1,43.8
CC(=O)c1ccc(NC(=O)CSc2nnc(-c3ccco3)c(-c3ccco3)n2)cc1,i,i,i,i,i,i,nt,nt
Cc1ccc(-c2csc(=Nc3cccnc3)n2CCCn2ccnc2)cc1C,i,i,i,i,i,i,nt,nt
COc1ccc(Cn2nnnc2C(c2cc3cc(C)cc(C)c3[nH]c2=O)N2CCOCC2)cc1 (centres undefined),i,i,i,8.1,i,i,i,i
CCOc1cc(-c2nc3ccccc3s2)ccc1O,nt,nt,i,9.4,i,i,98.7,28.7
CCCCn1nnc(NC(=O)c2cc3ccccc3o2)n1,i,i,i,8.4,i,i,82.1,26.4
Nc1ccc(Nc2nc(-c3cc4ccccc4oc3=O)cs2)cc1,i,i,i,9.0,i,i,74,32
CC[C@@]12C(=O)N(c3ccccc3)C(=O)N1[C@H](c1ccc(OC)cc1)[C@@H]1C(=O)N(C(C)(C)C)C(=O)[C@@H]12,i,i,i,11.3,i,i,34.9,14.1
Clc1ccc(-c2nnc(-c3ccco3)o2)cc1,i,i,i,11.6,i,i,107.9,40.7
Cc1ccc2nc(-c3ccc4c(c3)NC(=O)CO4)cn2c1,nt,nt,i,8.5,i,i,98,30
CC(c1ccccc1)N1CC(C(=O)NC2CCCC2)CC1=O (centres undefined),i,i,i,i,i,i,nt,nt
O=C(CCc1nc2sc3c(c2c(=O)[nH]1)CCCC3)Nc1cccc(Cl)c1,i,i,i,i,i,i,nt,nt
COc1ccc(C(=O)c2sc(Nc3ccccc3)nc2N)cc1OC,i,i,i,9.2,i,i,i,38
CC(=O)c1cccc(NC(=O)CN(C)S(=O)(=O)c2ccccc2)c1,i,i,i,i,i,i,nt,nt
COc1ccc2c(C)c(CCC(=O)NC3CC3)c(=O)oc2c1,i,i,i,i,i,i,nt,nt
COc1cc2c(cc1OC)/C(=C/C(=O)c1ccccc1F)NCC2,i,i,nt,8.3,i,i,i,12.4
CCCCC(=O)N/N=C/c1ccc(Sc2cccc3cccnc23)o1,i,i,i,15.1,i,i,25.2,7.7
Cc1nc(NC(=O)c2oc3ccccc3c2C)sc1C(=O)N(C)C,i,i,i,7.8,i,i,112,36
Cc1ccccc1CSc1nnc2ccc(-c3ccncc3)nn12,nt,nt,i,7.7,i,i,30,13
COc1ccccc1CNC(=O)Cc1cc(=O)[nH]c(=O)[nH]1,i,i,i,i,i,i,nt,nt
Cc1ccc(N=Nc2c(O)n(CN3CCOCC3)c3ccccc23)cc1,i,i,i,7.7,i,i,135.0,50.2
COc1cc2c(cc1OC)-c1cc(NC3CCCCC3)nc(=O)n1CC2,i,i,i,10,i,i,i,11
CC(C)c1ccc(NC(=O)CSc2n[nH]c(=O)n2-c2cccnc2)cc1,i,i,i,i,i,i,nt,nt
Fc1ccccc1COc1ccc(/C=N/NC(=S)NCc2ccccc2)cc1,i,i,i,i,i,i,nt,nt
SMILES,SR-BI DiI inh,SR-BI DiI-HDL act,AHR act,GAA850 FXN act,HIF activator,ABCB6 inh 2,GAA30 FXN cntr,FXN GAA850 conf
O=C(Nc1nccs1)c1nc[nH]c1C(=O)N1CCc2ccccc2C1,i,i,i,i,nt,i,nt,nt
COC(=O)C1=C(C(=O)OC)[C@]2([C@@H]3CC=CCN[C@@H](Cc4ccccc4)C(=O)N3Cc3ccccc3)C=C[C@H]1O2,i,i,nt,9.1,nt,i,i,i
CCc1ccc(S(=O)(=O)n2c(C)nc3ccccc32)cc1,i,i,i,i,i,i,nt,nt
Cc1sc(N/N=C/c2cccnc2)nc1-c1ccccc1,i,i,i,i,i,i,nt,nt
COc1ccc(Nc2ccc(OC)cc2)cc1,nt,nt,i,i,i,i,nt,nt
O=C(NCc1cccs1)c1ccc(N2CCCCC2)nc1,i,i,i,7.7,i,i,85.6,29.9
CCOc1ccc(Nc2n[nH]c(=S)s2)cc1,i,i,i,9.8,i,i,116.1,31.8
COc1ccc2c(c1)[n+](=O)c(C(C)=O)c(C)n2[O-],i,i,i,i,i,i,nt,nt
Cc1ccc(S(=O)(=O)NNC(=O)C(O)(c2ccccc2)c2ccccc2)cc1,i,i,i,i,i,i,nt,nt
CN1CCN(c2ccc(NC(=O)c3cc4ccccc4o3)cc2)CC1,i,i,i,7.7,i,i,137.6,38.5
Cc1ccsc1/C=N/Nc1ncnc2nc[nH]c12,i,i,i,13.1,i,i,129.3,48.5
CC(=O)N/C(=C\c1ccccc1)C(=O)OCC(=O)NC(C)C12CC3CC(CC(C3)C1)C2 (centres undefined),i,i,i,12.8,i,i,29.7,12.9
O=C(COC(=O)c1ccncc1)Nc1ccccc1,i,i,i,i,i,i,nt,nt
CCN(CC)S(=O)(=O)c1ccc(N2CCCC2)c(NC(=O)Cc2c(F)cccc2Cl)c1,i,i,i,i,i,i,nt,nt
C(=N\NC1=Nc2cccc3cccc1c23)/c1ccccn1,i,i,nt,i,i,i,nt,nt
O=C(OCC(=O)N1CCc2ccccc21)[C@@H]1CCCN1S(=O)(=O)c1ccccc1F,i,i,i,i,nt,i,nt,nt
O=C(O)c1ccccc1N/N=C/c1cc(Br)cc(Br)c1O,i,i,49,9.3,i,i,135,42
O=C(NCC1COc2ccccc2O1)c1ccccc1 (centres undefined),i,i,i,7.6,i,i,88,27
CCOC(=O)N1C(=O)c2cc(OC)ccc2S1(=O)=O,i,i,i,i,i,i,nt,nt
O=C(c1ccc(C23CC4CC(CC(C4)C2)C3)o1)N1CCOCC1,i,i,i,9.7,i,i,33.9,21.9
NC(=O)c1ccc(/C=N/O)[n+](Cc2ccccc2)c1,i,i,i,i,i,i,nt,nt
CNc1nc(N)c([N+](=O)[O-])c(NCc2ccccc2)n1,i,i,i,16.9,i,i,87.0,31.9
COc1ccc(C(=O)N/N=C/c2ccc(OC)c(CN3CCN(c4ccc(F)cc4)CC3)c2)cc1,i,i,i,i,i,i,nt,nt
OC12CCCCC1C(c1ccc3c(c1)OCO3)N(Cc1ccc(F)cc1)CC2 (centres undefined),i,i,i,15,i,i,i,12
